Measured values: publication PMC6361391 (Chemical communications (Cambridge, England), 2017)
Converted amounts (≈) assume the structure as drawn. Where a SMILES comes first, the peptide text is derived from it. Bridges are numbered along the chain shown (N, C = ends). [ ]: non-standard residue; d: D form. d(aIle) = CC[C@H](C)[C@@H](N)C(=O)O; dNMeF = CN[C@H](Cc1ccccc1)C(=O)O

What was measured:
[1] = system: Streptococcus salivarius ATCC 13419; format: cell-based
[2] = system: Staphylococcus epidermidis ATCC 14990; format: cell-based
[3] = system: Escherichia coli ATCC 10798; format: cell-based
[4] = system: Gram-positive bacteria; assay: MIC assays, overall activity across the Gram-positive bacteria; format: cell-based; settings: overall grade (good, moderate, poor) from the MIC assays
Procedure, shortened: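 Five Gram-positive species, with E. coli as a Gram-negative negative control and the parent natural antibiotic as a positive control. The test compound was tested at 32, 16, 8, 4, 2, 1, 0.5 and 0.25 μg/mL (final), diluted from a 10 mg/mL stock in sterilized DMSO. Minimum inhibitory concentration was the read-out.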

[5] = system: Bacillus subtilis ATCC 6051; format: cell-based
[6] = system: Staphylococcus aureus ATCC 29213; format: cell-based
[7] = format: physicochemical; settings: pH 7.4
[8] = system: Enterococcus durans ATCC 6056; format: cell-based
[9] = cited from earlier work

Molecule: CC[C@H](C)[C@H](NC(=O)[C@H](NC(=O)[C@@H](CCC(N)=O)NC(=O)[C@H](CO)NC(=O)[C@H](C)NC(=O)[C@@H](Cc1ccccc1)NC)[C@@H](C)CC)C(=O)N[C@@H](CO)C(=O)N[C@H]1C(=O)N[C@@H](C)C(=O)N[C@@H](CCCCN)C(=O)N[C@@H]([C@@H](C)CC)C(=O)O[C@H]1C [Ala2,Lys10-teixobactin] (H-[dNMeF]AS[dQ][d(aIle)]IS[dT]AKI; ester 8-C)
- MIC, Streptococcus salivarius ATCC 13419 [1]: 32 µg/mL (≈ 27.2 µM)
- MIC, Staphylococcus epidermidis ATCC 14990 [2]: 32 µg/mL (≈ 27.2 µM)
- MIC, Escherichia coll ATCC 10798 [3]: >32 µg/mL
- antibiotic activity [4]: poor
- MIC, Bacillus subtilis ATCC 6051 [5]: 32 µg/mL (≈ 27.2 µM)
- MIC, Staphylococcus aureus ATCC 29213 [6]: >32 µg/mL
- solubility in PBS buffer [7]: good
- MIC, Enterococcus durans ATCC 6056 [8]: >32 µg/mL

Molecule: CC[C@H](C)[C@H](NC(=O)[C@@H](Cc1ccccc1)NC)C(=O)N[C@@H](C)C(=O)N[C@H](CCC(N)=O)C(=O)N[C@@H](C(=O)N[C@H](C(=O)N[C@@H](CO)C(=O)N[C@H]1C(=O)N[C@@H](C)C(=O)N[C@@H](CCCCN)C(=O)N[C@@H]([C@@H](C)CC)C(=O)O[C@H]1C)[C@@H](C)CC)[C@@H](C)CC [Ala3,Lys10-teixobactin] (H-[dNMeF]IA[dQ][d(aIle)]IS[dT]AKI; ester 8-C)
- MIC, Streptococcus salivarius ATCC 13419 [1]: 0.5 µg/mL (≈ 0.416 µM)
- MIC, Staphylococcus epidermidis ATCC 14990 [2]: 1 µg/mL (≈ 0.833 µM)
- MIC, Escherichia coll ATCC 10798 [3]: >32 µg/mL
- antibiotic activity [4]: good
- MIC, Bacillus subtilis ATCC 6051 [5]: 1 µg/mL (≈ 0.833 µM)
- MIC, Staphylococcus aureus ATCC 29213 [6]: 0.5 µg/mL (≈ 0.416 µM)
- MIC, Enterococcus durans ATCC 6056 [8]: 4 µg/mL (≈ 3.33 µM)

Molecule: CC[C@H](C)[C@H](NC(=O)[C@@H](Cc1ccccc1)NC)C(=O)N[C@@H](CO)C(=O)N[C@H](CCC(N)=O)C(=O)N[C@@H](C(=O)N[C@@H](C)C(=O)N[C@@H](CO)C(=O)N[C@H]1C(=O)N[C@@H](C)C(=O)N[C@@H](CCCCN)C(=O)N[C@@H]([C@@H](C)CC)C(=O)O[C@H]1C)[C@@H](C)CC [Ala6,Lys10-teixobactin] (H-[dNMeF]IS[dQ][d(aIle)]AS[dT]AKI; ester 8-C)
- MIC, Streptococcus salivarius ATCC 13419 [1]: >32 µg/mL
- MIC, Staphylococcus epidermidis ATCC 14990 [2]: >32 µg/mL
- MIC, Escherichia coll ATCC 10798 [3]: >32 µg/mL
- antibiotic activity [4]: poor
- MIC, Bacillus subtilis ATCC 6051 [5]: >32 µg/mL
- MIC, Staphylococcus aureus ATCC 29213 [6]: >32 µg/mL
- solubility in PBS buffer [7]: good
- MIC, Enterococcus durans ATCC 6056 [8]: >32 µg/mL

Molecule: CC[C@H](C)[C@H](NC(=O)[C@@H](Cc1ccccc1)NC)C(=O)N[C@@H](CO)C(=O)N[C@H](CCC(N)=O)C(=O)N[C@@H](C(=O)N[C@H](C(=O)N[C@@H](C)C(=O)N[C@H]1C(=O)N[C@@H](C)C(=O)N[C@@H](CCCCN)C(=O)N[C@@H]([C@@H](C)CC)C(=O)O[C@H]1C)[C@@H](C)CC)[C@@H](C)CC [Ala7,Lys10-teixobactin] (H-[dNMeF]IS[dQ][d(aIle)]IA[dT]AKI; ester 8-C)
- MIC, Staphylococcus epidermidis ATCC 14990 [2]: 32 µg/mL (≈ 26.7 µM)
- MIC, Escherichia coll ATCC 10798 [3]: >32 µg/mL
- antibiotic activity [4]: poor
- MIC, Bacillus subtilis ATCC 6051 [5]: 32 µg/mL (≈ 26.7 µM)
- MIC, Staphylococcus aureus ATCC 29213 [6]: >32 µg/mL
- solubility in PBS buffer [7]: good
- MIC, Enterococcus durans ATCC 6056 [8]: >32 µg/mL

Molecule: CC[C@H](C)[C@H](NC(=O)[C@@H](Cc1ccccc1)NC)C(=O)N[C@@H](CO)C(=O)N[C@H](CCC(N)=O)C(=O)N[C@@H](C(=O)N[C@H](C(=O)N[C@@H](CO)C(=O)N[C@H]1C(=O)N[C@@H](C)C(=O)N[C@@H](C)C(=O)N[C@@H]([C@@H](C)CC)C(=O)O[C@H]1C)[C@@H](C)CC)[C@@H](C)CC [Ala10-teixobactin]
- MIC, Streptococcus salivarius ATCC 13419 [1]: 1 µg/mL (≈ 0.863 µM)
- MIC, Staphylococcus epidermidis ATCC 14990 [2]: 4 µg/mL (≈ 3.45 µM)
- MIC, Escherichia coll ATCC 10798 [3]: >32 µg/mL
- antibiotic activity [4]: moderate
- MIC, Staphylococcus aureus ATCC 29213 [6]: 1 µg/mL (≈ 0.863 µM)
- MIC, Enterococcus durans ATCC 6056 [8]: 8 µg/mL (≈ 6.9 µM)

Molecule: CC[C@H](C)[C@H](NC(=O)[C@@H](Cc1ccccc1)NC)C(=O)N[C@@H](CO)C(=O)N[C@H](C)C(=O)N[C@@H](C(=O)N[C@H](C(=O)N[C@@H](CO)C(=O)N[C@H]1C(=O)N[C@@H](C)C(=O)N[C@@H](CCCCN)C(=O)N[C@@H]([C@@H](C)CC)C(=O)O[C@H]1C)[C@@H](C)CC)[C@@H](C)CC [D-Ala4,Lys10-teixobactin] (H-[dNMeF]IS[dA][d(aIle)]IS[dT]AKI; ester 8-C)
- MIC, Streptococcus salivarius ATCC 13419 [1]: 2 µg/mL (≈ 1.72 µM)
- MIC, Staphylococcus epidermidis ATCC 14990 [2]: 4 µg/mL (≈ 3.45 µM)
- MIC, Escherichia coll ATCC 10798 [3]: >32 µg/mL
- antibiotic activity [4]: moderate
- MIC, Bacillus subtilis ATCC 6051 [5]: 4 µg/mL (≈ 3.45 µM)
- MIC, Staphylococcus aureus ATCC 29213 [6]: 1 µg/mL (≈ 0.862 µM)
- solubility in PBS buffer [7]: good

Molecule: CC[C@H](C)[C@H](NC(=O)[C@@H](C)NC(=O)[C@@H](CCC(N)=O)NC(=O)[C@H](CO)NC(=O)[C@@H](NC(=O)[C@@H](Cc1ccccc1)NC)[C@@H](C)CC)C(=O)N[C@@H](CO)C(=O)N[C@H]1C(=O)N[C@@H](C)C(=O)N[C@@H](CCCCN)C(=O)N[C@@H]([C@@H](C)CC)C(=O)O[C@H]1C [D-Ala5,Lys10-teixobactin] (HELM PEPTIDE1{[CN[C@H](Cc1ccccc1)C(=O)[*:2]].I.S.[dQ].[dA].I.S.[C[C@H](O[*:3])[C@@H](N[*:1])C(=O)[*:2]].A.K.I}$PEPTIDE1,PEPTIDE1,8:R3-11:R2$$$V2.0)
- MIC, Escherichia coll ATCC 10798 [3]: >32 µg/mL
- antibiotic activity [4]: poor
- MIC, Staphylococcus aureus ATCC 29213 [6]: >32 µg/mL
- solubility in PBS buffer [7]: good
- MIC, Enterococcus durans ATCC 6056 [8]: >32 µg/mL

Molecule: CC[C@H](C)[C@H](NC(=O)[C@@H](Cc1ccccc1)NC)C(=O)N[C@@H](CO)C(=O)N[C@H](CCC(N)=O)C(=O)N[C@@H](C(=O)N[C@H](C(=O)N[C@@H](CO)C(=O)N[C@H]1C(=O)N[C@@H](C)C(=O)N[C@@H](CCCCN)C(=O)N[C@@H](C)C(=O)O[C@H]1C)[C@@H](C)CC)[C@@H](C)CC [Lys10,Ala11-teixobactin] (H-[dNMeF]IS[dQ][d(aIle)]IS[dT]AKA; ester 8-C)
- MIC, Streptococcus salivarius ATCC 13419 [1]: 2 µg/mL (≈ 1.7 µM)
- MIC, Staphylococcus epidermidis ATCC 14990 [2]: 8 µg/mL (≈ 6.81 µM)
- MIC, Escherichia coll ATCC 10798 [3]: >32 µg/mL
- antibiotic activity [4]: moderate
- MIC, Bacillus subtilis ATCC 6051 [5]: 8 µg/mL (≈ 6.81 µM)
- MIC, Staphylococcus aureus ATCC 29213 [6]: 4 µg/mL (≈ 3.41 µM)
- solubility in PBS buffer [7]: good
- MIC, Enterococcus durans ATCC 6056 [8]: >32 µg/mL

Molecule: CC[C@H](C)[C@H](NC(=O)[C@@H](Cc1ccccc1)NC)C(=O)N[C@@H](CO)C(=O)N[C@H](CCC(N)=O)C(=O)N[C@@H](C(=O)N[C@H](C(=O)N[C@@H](CO)C(=O)N[C@H]1C(=O)N[C@@H](C)C(=O)N[C@@H](CCCCN)C(=O)N[C@@H]([C@@H](C)CC)C(=O)O[C@H]1C)[C@@H](C)CC)[C@@H](C)CC [Lys10-teixobactin]
- MIC, Streptococcus salivarius ATCC 13419 [1]: 0.5 µg/mL (≈ 0.411 µM)
- MIC, Staphylococcus epidermidis ATCC 14990 [2]: 0.5 to 1 µg/mL
- MIC, Escherichia coll ATCC 10798 [3]: >32 µg/mL
- antibiotic activity [4]: good
- MIC values reported previously ([9]; earlier report of the same group): 0.25 to 1 µg/mL
- MIC, Bacillus subtilis ATCC 6051 [5]: 1 µg/mL (≈ 0.822 µM)
- MIC, Staphylococcus aureus ATCC 29213 [6]: 0.5 µg/mL (≈ 0.411 µM)
- MIC, Enterococcus durans ATCC 6056 [8]: 2 µg/mL (≈ 1.64 µM)

Molecule: CC[C@H](C)[C@H](NC(=O)[C@@H](C)NC)C(=O)N[C@@H](CO)C(=O)N[C@H](CCC(N)=O)C(=O)N[C@@H](C(=O)N[C@H](C(=O)N[C@@H](CO)C(=O)N[C@H]1C(=O)N[C@@H](C)C(=O)N[C@@H](CCCCN)C(=O)N[C@@H]([C@@H](C)CC)C(=O)O[C@H]1C)[C@@H](C)CC)[C@@H](C)CC [N-Me-D-Ala1,Lys10-teixobactin]
- MIC, Streptococcus salivarius ATCC 13419 [1]: >32 µg/mL
- MIC, Staphylococcus epidermidis ATCC 14990 [2]: >32 µg/mL
- MIC, Escherichia coll ATCC 10798 [3]: >32 µg/mL
- antibiotic activity [4]: poor
- MIC, Bacillus subtilis ATCC 6051 [5]: >32 µg/mL
- MIC, Staphylococcus aureus ATCC 29213 [6]: >32 µg/mL
- solubility in PBS buffer [7]: good
- MIC, Enterococcus durans ATCC 6056 [8]: >32 µg/mL

Molecule: Lys3,Arg10-teixobactin
- antibiotic activity ([9]; lysine scan of Arg10-teixobactin): active

Molecule: lipobactin
- loss in activity relative to Arg10-teixobactin ([9]; residues 1 to 5 replaced with a dodecanoyl group): two- to fourfold loss in activity
